Experimental data of several laboratories.
Target: Mitogen-activated protein kinase kinase kinase 12 (MAP3K12, Homo sapiens, UniProt Q12852)
Residues used in one study (Q12852 1-859): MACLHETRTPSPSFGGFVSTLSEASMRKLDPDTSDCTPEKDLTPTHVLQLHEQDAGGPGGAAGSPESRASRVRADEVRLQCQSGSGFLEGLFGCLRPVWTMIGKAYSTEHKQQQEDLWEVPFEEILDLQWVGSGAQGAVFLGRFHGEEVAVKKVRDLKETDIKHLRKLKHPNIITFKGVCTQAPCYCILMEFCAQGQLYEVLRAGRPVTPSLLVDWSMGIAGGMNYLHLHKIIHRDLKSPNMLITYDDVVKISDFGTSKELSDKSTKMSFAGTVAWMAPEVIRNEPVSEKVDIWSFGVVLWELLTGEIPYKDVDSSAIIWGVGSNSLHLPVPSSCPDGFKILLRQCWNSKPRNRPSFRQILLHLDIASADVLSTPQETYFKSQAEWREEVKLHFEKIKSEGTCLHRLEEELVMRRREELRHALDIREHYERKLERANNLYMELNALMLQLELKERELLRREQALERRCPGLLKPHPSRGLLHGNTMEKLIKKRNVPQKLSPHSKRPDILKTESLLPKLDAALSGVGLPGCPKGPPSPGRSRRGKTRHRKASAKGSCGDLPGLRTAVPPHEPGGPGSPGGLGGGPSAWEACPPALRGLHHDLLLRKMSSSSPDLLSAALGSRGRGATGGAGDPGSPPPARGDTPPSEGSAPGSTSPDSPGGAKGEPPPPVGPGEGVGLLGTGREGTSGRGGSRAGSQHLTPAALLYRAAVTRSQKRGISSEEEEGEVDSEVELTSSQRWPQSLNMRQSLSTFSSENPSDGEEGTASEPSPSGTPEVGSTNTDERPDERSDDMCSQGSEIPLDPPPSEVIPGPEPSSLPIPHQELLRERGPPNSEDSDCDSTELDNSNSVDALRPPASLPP

CC/C(=N\NC(=O)NCc1cccc(O)c1)c1ccc(O)c(C)c1O
inhibition (enzyme activity; inhibitor; 0.1 µM): 0.4%

COc1ccc2cc(OCC3(C(=O)O)CN(C(=O)c4ccc(F)cc4)C3)ccc2c1
remaining binding (cell-free assay; competition with immobilised ligand; 1 µM): 97%

O=C(Nc1cnn(-c2csc(C(=O)NC3COC3)c2)c1)Nc1ccccc1Cl
remaining activity (enzyme activity; inhibitor; 5 µM): 96.5%

CC(C)(O)[C@H]1CC[C@H](Nc2ccc3ncc(-c4cccc(C(F)(F)F)c4)n3n2)CC1
remaining activity (enzyme activity; inhibitor; 1 µM): 73%

O=C(Nc1cccnn1)N1CCC(=Cc2cccc(Oc3ccc(C(F)(F)F)cn3)c2)CC1
remaining binding (cell-free assay; competition with immobilised ligand; 1 µM): 100%

Nc1ncnc2occ(-c3ccc(NC(=O)Nc4cc(C(F)(F)F)ccc4F)cc3)c12
remaining signal (cell-free assay; inhibitor; 20 µM): 17%

COc1ccnn2ncc(-c3ccnc(N(C)C)n3)c12
remaining binding (binding; 1 µM): 97%

O=C(Nc1cnn(-c2csc(C(=O)NC3COC3)c2)c1)Nc1c(F)cccc1Cl
remaining activity (enzyme activity; inhibitor; 5 µM): 82.2%

N[C@@H]1CCN(c2nccc(-c3cnn4ncccc34)n2)C1
remaining binding (binding; 1 µM): 100%

Cc1ccc(C(=O)Nc2ccc(CN3CCN(C)CC3)c(C(F)(F)F)c2)cc1C#Cc1cnc2cccnn12
remaining activity (enzyme activity; inhibitor; 23.5 nM): 76%
